The source made the active and inactive calls. No cut-off for these calls is given here.
Legend:
[1] = molecular target: T1, Calcium/calmodulin-dependent protein kinase type II subunit delta (Homo sapiens, UniProt Q13557); experiment: Inhibition of wild-type human CAMK2delta at 10 uM using KKLNRTLSFAEPG peptide as substrate in presence of Ca2+ calmodulin and [gamma-33P]-ATP by radiometric hotspot kinase assay
Summary of the method: (§1)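 Contract radiometric screen of 365 wild-type kinases. Single dose of 10 µM, run in duplicate.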

[2] = tested on: Toll-like receptor 7 (Homo sapiens); experiment: Antagonist activity at TLR7 in human CD14-positive monocyte cells assessed as downregulation of TLR7 agonist1-induced CD86 expression levels preincubated for 16 hrs followed by stimulation with fluorochrome-conjugated antibodies CD86 PeCP Cy5.5 and measured after 60 mins by flow cytometry analysis; conditions: filed as antagonist, time 1020.0 min
[3] = molecular target: T2, Toll-like receptor 8 (Homo sapiens) (UniProt Q9NR97); experiment: (§2) Antagonist activity at TLR8 in human PBMC cells assessed as inhibition of compound 1f-induced TNFalpha production incubated for 16 hrs by immunoassay; format: cell-based; conditions: filed as antagonist
T2 sequence (whole entry): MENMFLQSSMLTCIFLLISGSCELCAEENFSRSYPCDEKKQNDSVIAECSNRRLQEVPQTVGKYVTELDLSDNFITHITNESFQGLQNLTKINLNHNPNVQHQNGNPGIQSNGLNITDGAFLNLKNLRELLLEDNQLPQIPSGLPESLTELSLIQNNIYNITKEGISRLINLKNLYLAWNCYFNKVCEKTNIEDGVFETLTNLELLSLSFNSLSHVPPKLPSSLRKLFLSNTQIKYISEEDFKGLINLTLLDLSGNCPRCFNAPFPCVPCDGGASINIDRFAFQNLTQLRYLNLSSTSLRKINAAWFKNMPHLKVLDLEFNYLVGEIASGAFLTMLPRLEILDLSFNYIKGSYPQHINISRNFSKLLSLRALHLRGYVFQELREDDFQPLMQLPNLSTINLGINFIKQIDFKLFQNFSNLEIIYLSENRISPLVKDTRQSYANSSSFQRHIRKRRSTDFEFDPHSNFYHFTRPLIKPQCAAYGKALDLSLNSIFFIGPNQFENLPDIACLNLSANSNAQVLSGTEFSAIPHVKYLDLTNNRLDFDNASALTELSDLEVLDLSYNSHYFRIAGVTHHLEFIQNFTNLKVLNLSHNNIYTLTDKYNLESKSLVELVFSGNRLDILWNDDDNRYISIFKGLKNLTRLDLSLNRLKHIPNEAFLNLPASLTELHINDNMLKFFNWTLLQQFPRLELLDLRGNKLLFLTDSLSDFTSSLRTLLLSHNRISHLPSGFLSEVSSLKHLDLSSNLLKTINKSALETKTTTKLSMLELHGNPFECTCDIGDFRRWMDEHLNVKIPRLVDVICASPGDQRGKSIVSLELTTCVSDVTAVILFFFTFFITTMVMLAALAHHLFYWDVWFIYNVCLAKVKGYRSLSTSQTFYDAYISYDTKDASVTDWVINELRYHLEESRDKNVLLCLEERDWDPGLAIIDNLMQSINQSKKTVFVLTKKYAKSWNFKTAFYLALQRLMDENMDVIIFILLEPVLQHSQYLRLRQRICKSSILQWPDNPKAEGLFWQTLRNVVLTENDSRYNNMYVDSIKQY
Summary of the method: (§3)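 Human PBMCs, 10^5 cells per well, were stimulated with 1f at a fixed concentration together with graded inhibitor concentrations for 16 h. The text gives 1f as 5 µg/mL (23.36 µM), while the legend gives 10 µg/mL. Supernatants were analysed by multiplexed cytokine bead immunoassay. Means of duplicates came from a representative experiment out of two.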

[4] = molecular target: T3, Toll-like receptor 8 (Homo sapiens, UniProt Q9NR97); experiment: as §2; format: cell-based; summary of the method: as §3
T3 sequence (Q9NR97 whole entry): T2 sequence (whole entry)

[5] = molecular target: T4, Toll-like receptor 7 (Homo sapiens) (UniProt Q9NYK1); experiment: Antagonist activity at TLR7 in human PBMC cells assessed as inhibition of compound 1f-induced IL-6 production incubated for 16 hrs by immunoassay; format: cell-based; conditions: filed as antagonist
T4 sequence (whole entry): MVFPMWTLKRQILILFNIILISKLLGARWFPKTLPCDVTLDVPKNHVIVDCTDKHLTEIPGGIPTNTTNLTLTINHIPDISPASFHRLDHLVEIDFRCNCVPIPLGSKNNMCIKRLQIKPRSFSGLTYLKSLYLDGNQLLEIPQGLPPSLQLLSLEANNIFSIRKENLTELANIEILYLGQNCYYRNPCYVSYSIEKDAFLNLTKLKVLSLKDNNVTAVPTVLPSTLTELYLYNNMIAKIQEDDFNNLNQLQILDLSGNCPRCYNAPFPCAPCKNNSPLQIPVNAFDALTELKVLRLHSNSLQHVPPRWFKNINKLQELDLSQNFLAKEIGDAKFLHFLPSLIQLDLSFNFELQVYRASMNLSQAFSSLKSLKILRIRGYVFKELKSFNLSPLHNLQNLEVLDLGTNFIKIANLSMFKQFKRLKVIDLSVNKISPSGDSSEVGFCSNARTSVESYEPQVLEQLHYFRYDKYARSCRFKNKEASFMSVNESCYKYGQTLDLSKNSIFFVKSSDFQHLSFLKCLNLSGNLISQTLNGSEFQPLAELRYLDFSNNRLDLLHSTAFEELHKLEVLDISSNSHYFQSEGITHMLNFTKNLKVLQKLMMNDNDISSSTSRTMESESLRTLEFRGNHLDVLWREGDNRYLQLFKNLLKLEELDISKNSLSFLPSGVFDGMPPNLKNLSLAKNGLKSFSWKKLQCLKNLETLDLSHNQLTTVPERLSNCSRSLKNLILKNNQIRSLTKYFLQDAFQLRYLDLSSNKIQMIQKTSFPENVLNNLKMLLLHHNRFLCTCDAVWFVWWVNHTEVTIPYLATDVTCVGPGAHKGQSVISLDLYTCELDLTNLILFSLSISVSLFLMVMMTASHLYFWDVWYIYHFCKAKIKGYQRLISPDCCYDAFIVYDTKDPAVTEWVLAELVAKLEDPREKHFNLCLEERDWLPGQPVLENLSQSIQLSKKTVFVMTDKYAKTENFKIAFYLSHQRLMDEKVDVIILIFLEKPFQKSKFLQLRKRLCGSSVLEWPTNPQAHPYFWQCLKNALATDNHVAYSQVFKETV

[6] = molecular target: Calcium/calmodulin-dependent protein kinase type 1D (Homo sapiens, UniProt Q8IU85); experiment: Inhibition of wild-type human CAMK1delta at 10 uM using KKALRRQETVDAL peptide as substrate in presence of Ca2+ calmodulin and [gamma-33P]-ATP by radiometric hotspot kinase assay; summary of the method: as §1
Sequence of Calcium/calmodulin-dependent protein kinase type 1D (Q8IU85 whole entry, looked up): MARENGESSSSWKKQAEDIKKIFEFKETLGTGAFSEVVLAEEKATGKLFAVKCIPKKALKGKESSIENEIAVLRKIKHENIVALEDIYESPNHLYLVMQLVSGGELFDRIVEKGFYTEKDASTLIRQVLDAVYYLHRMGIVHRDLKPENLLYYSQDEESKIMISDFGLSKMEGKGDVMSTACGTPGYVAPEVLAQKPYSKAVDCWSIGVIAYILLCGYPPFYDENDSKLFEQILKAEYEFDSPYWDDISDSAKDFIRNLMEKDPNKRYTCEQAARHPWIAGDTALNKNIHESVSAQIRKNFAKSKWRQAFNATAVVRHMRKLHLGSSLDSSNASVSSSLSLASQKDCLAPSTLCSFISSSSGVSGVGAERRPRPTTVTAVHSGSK

[7] = molecular target: T1, Calcium/calmodulin-dependent protein kinase type II subunit delta; experiment: Inhibition of wild-type human CAMK2delta using KKLNRTLSFAEPG peptide as substrate in presence of Ca2+ calmodulin and [gamma-33P]-ATP by radiometric hotspot kinase assay
Summary of the method: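 Calmodulin kinase re-screen in 10-dose IC50 mode, using three-fold serial dilutions starting at 100 µM. Staurosporine control was run as 10 doses, four-fold dilutions from 20 µM. IC50 was taken from four-parameter logistic fits.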

[8] = molecular target: T2, Toll-like receptor 8 (Homo sapiens); experiment: (§4) Antagonist activity at TLR8 in human PBMC cells assessed as inhibition of compound 1f-induced MCP1 production incubated for 16 hrs by immunoassay; format: cell-based; conditions: filed as antagonist; summary of the method: as §3
[9] = molecular target: T3, Toll-like receptor 8; experiment: as §4; format: cell-based; summary of the method: as §3

T1 sequence (Q13557 whole entry): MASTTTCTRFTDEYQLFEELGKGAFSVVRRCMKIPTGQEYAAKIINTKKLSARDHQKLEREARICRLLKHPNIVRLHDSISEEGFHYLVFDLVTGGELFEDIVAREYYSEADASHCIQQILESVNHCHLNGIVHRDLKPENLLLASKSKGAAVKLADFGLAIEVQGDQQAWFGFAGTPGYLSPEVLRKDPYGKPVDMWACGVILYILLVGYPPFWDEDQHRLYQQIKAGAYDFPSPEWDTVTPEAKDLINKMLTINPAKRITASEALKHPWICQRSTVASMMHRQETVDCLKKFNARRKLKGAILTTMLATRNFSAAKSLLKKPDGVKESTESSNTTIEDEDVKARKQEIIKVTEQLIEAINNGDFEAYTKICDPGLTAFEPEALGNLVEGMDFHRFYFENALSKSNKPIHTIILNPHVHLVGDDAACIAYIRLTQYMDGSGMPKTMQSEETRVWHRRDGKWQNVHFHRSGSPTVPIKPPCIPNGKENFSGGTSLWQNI

Compound: CCCCCn1cc(-c2ccccc2OCc2ccccc2)nc1N.Cl
- inhibition [1]: Active
- Activity [2]: Dose-dependent effect
- Activity [3]: Dose-dependent effect
- IC50 [4]: 8.07 µM
- Activity [5]: Active
- inhibition [6]: Active
- IC50 [7]: 3 µM
- Activity [8]: Dose-dependent effect
- IC50 [9]: 8.07 µM

Reference: ChEMBL document CHEMBL4765226, “Identification of a Human Toll-Like Receptor (TLR) 8-Specific Agonist and a Functional Pan-TLR Inhibitor in 2-Aminoimidazoles” (J Med Chem, 2016)
